Like-named read-outs stand apart in the source and are kept apart here. Some results are limits rather than exact numbers.

The format of series [1] is in vivo, human. The settings on record: for AUC(0-inf) / AUC(0-t) / Vd/F / half-life: human, po; for Plasma concentration at 6 h after clopidogrel administration: most subjects, LLOQ 0.25 ng/mL.
The conditions of series [2]: cited from earlier work.
The subject of series [3] is ADP-induced platelet aggregation. Put plainly: ADP-induced whole-blood platelet aggregation, Multiplate impedance aggregometer. Type of series: in vivo, human. Summed up:
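Caucasian patients from central Poland undergoing coronary or peripheral interventions received the test drug orally, fasting, 75 mg daily for 7 days beforehand. Blood was drawn 2–3 h post-dose into hirudin tubes, diluted 1:1 with 0.9 % NaCl, and stirred 3 min at 37 °C. ADP was added at 6.4 μmol/L, and impedance was recorded for 6 min. Aggregation was expressed as AUC (AU·min).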

For series [4] the following is noted: cited from earlier work. This is another data set of the same source.
The mark [5] stands for this setting: patients, oral clopidogrel 75 mg for 7 days, plasma.
[6] abbreviates: patients, oral clopidogrel 75 mg, plasma.
Setting [7] is: patients, single oral clopidogrel 300 mg loading dose, plasma.
Where [8] appears, read: patients, single oral clopidogrel 300 mg, plasma.
Setting [9] is: clopidogrel 75 mg maintenance dose, 6.4 μmol/L ADP.
The mark [10] stands for this setting: clopidogrel 75 mg, single subject.
The mark [11] stands for this setting: clopidogrel 75 mg, diabetes mellitus no (n = 19).
The mark [12] stands for this setting: clopidogrel 75 mg, diabetes mellitus yes (n = 11).
[13] abbreviates: clopidogrel 75 mg, proton-pump inhibitors no (n = 15).
Where [14] appears, read: clopidogrel 75 mg, proton-pump inhibitors yes (n = 13).
The mark [15] stands for this setting: healthy volunteers, clopidogrel 75 mg, ref 10.

In the case of `O=C(O)[C@H](c1ccccc1Cl)N1CCc2sccc2C1` [CLPM], in series [1] (patients, clopidogrel 75 and 300 mg), the “C max in plasma relative to that of the parent drug” value was “thousand-fold greater”. In addition, the “C max (mean ± SD)” value in series [1] (setting [5]) is on record as 2,516 ± 1,754 ng/mL. Moreover, in series [1] (setting [6]), the “AUCt (mean ± SD)” value was 11,077 ± 7,768 ng·h/mL, the “AUC∞ (mean ± SD)” value is listed as 12,383 ± 8,552 ng·h/mL and the “t max (mean ± SD)” value is given as 1.37 ± 0.74 h. In series [1] (setting [7]), the “C max (mean ± SD)” value is 8,464 ± 3,772 ng/mL. In series [1] (setting [8]), the “AUCt (mean ± SD)” value is given as 32,979 ± 12,321 ng·h/mL, the “AUC∞ (mean ± SD)” value is recorded as 37,249 ± 13,861 ng·h/mL and the “t max (mean ± SD)” value is recorded as 1.61 ± 1.21 h.

For `COC(=O)[C@H](c1ccccc1Cl)N1CCC(S)/C(=C\C(=O)O)C1` (some centres unmarked) [CTM], the C max in series [2] (healthy control subjects, clopidogrel 600 mg) is recorded as 14.5 ng/mL; in series [2] (patients with a history of stent thrombosis, clopidogrel 600 mg), 3.2 ng/mL. Further, in series [2] (method not distinguishing H3 and H4 isomers), the Concentrations in plasma is on record as over 20 ng/mL.

Usually AUC(0-inf) stands for the area under the concentration-time curve extrapolated to infinity. Low values mean less exposure, high ones more exposure. The AUC(0-t) is the area under the concentration-time curve up to a stated or last time point. Read a low AUC(0-t) as less exposure. In general, Vd/F refers to the volume of distribution divided by bioavailability. What is called half-life is the time needed for the level to fall by half in the phase considered. Turning to `COC(=O)[C@H](c1ccccc1Cl)N1CCc2sccc2C1` [Clopidogrel, (+)-S clopidogrel bisulfate, reference compound], the AUC(0-inf) in series [1] (plasma, 75 mg) was found to be 0.00629 ± 0.00411 µg·h/mL; in series [1] (plasma, 300 mg), 0.0218 ± 0.0133 µg·h/mL. Also, the AUC(0-t) in series [1] (plasma, 75 mg) worked out at 0.00507 ± 0.0038 µg·h/mL; in series [1] (plasma, 300 mg) it was 0.0208 ± 0.0134 µg·h/mL. Further, the Vd/F in series [1] (plasma, 75 mg) is 39200 ± 33500 L; in series [1] (plasma, 300 mg), 45500 ± 19200 L. Moreover, the half-life is 1.71 ± 1.28 h in series [1] (plasma, 75 mg) and 1.99 ± 0.44 h in series [1] (plasma, 300 mg). For the same compound, the “CL/F (mean ± SD)” value in series [1] (patients, oral clopidogrel 75 mg) is on record as 18.96 ± 15.89 ×10^3 L/h; in series [1] (patients, single oral clopidogrel 300 mg) it was 16.98 ± 10.41 ×10^3 L/h. The results for the “C max (mean ± SD)” value in series [1] (setting [5]) and in series [1] (setting [7]) were 2.04 ± 2.0 ng/mL and 4.51 ± 3.42 ng/mL, respectively. The “t max (mean ± SD)” value in series [1] (setting [8]) was 1.17 ± 0.76 h. Moreover, the “Platelet aggregation, mean ± SD” value in series [3] (setting [9]) was found to be 166 ± 146 AU·min. Also, in series [3] (setting [9]), the “Platelet aggregation, median” value worked out at 141 AU·min. The “Number of patients characterized as non-responders (AUC >468 AU·min)” value in series [3] (clopidogrel 75 mg, 38 patients) was “two”. Further, the “Number of patients with low platelet aggregation (AUC <100 AU·min)” value in series [3] (clopidogrel 75 mg, 38 patients) is listed as 14 patients. For the same compound, the “Platelet aggregation (AUC), one patient with high H4 concentrations” value in series [3] (clopidogrel 75 mg, single patient later excluded from the correlation) is 637 AU·min. Besides, the “Platelet aggregation, one subject with low H4 concentrations” value in series [3] (setting [10]) was determined as 747 AU·min. The C max in series [2] (Argentinean subjects, clopidogrel 75 mg) is on record as 0.9 ng/mL; in series [2] (Egyptian healthy volunteers, clopidogrel 75 mg) it was 4.4 ng/mL; in series [2] (US healthy volunteers, fasted state, clopidogrel 75 mg), 1.5 ng/mL; in series [2] (US healthy volunteers, fed state, clopidogrel 75 mg), 2.5 ng/mL. Besides, the “Fraction of the absorbed drug transformed by carboxyl esterases into CLPM” value in series [4] is “Up to 85%”.

As for `COC(=O)[C@H](c1ccccc1Cl)N1CC[C@H](S)/C(=C\C(=O)O)C1` [H3], the “AUCt (mean ± SD)” value in series [1] (setting [11]) is on record as 6.71 ± 4.47 ng·h/mL; in series [1] (setting [12]) it was 7.88 ± 9.33 ng·h/mL; in series [1] (setting [13]), 7.03 ± 5.52 ng·h/mL; in series [1] (setting [14]), 7.76 ± 8.16 ng·h/mL; in series [1] (setting [6]), 7.37 ± 6.71 ng·h/mL; in series [1] (setting [8]), 11.24 ± 8.31 ng·h/mL. For the same compound, the “C max (mean ± SD)” value in series [1] (setting [11]) stood at 4.90 ± 4.02 ng/mL; in series [1] (setting [12]), 5.96 ± 7.69 ng/mL; in series [1] (setting [13]) it was 5.00 ± 4.93 ng/mL; in series [1] (setting [14]), 5.94 ± 6.63 ng/mL; in series [1] (setting [5]), 5.29 ± 5.54 ng/mL; in series [1] (setting [7]) it was 8.47 ± 1.69 ng/mL. Moreover, the “Plasma concentration at 6 h after clopidogrel administration” value in series [1] is reported as “below the limit of quantification”. Also, the “AUC∞ (mean ± SD)” value is 7.96 ± 6.85 ng·h/mL in series [1] (setting [6]) and 11.70 ± 8.33 ng·h/mL in series [1] (setting [8]). Also, the “t max (mean ± SD)” value came out at 1.08 ± 0.62 h in series [1] (setting [6]) and 0.83 ± 0.29 h in series [1] (setting [8]). Besides, the “t ½ (mean ± SD)” value in series [1] (setting [6]) is recorded as 0.78 ± 0.78 h; in series [1] (setting [8]) it was 0.72 ± 0.18 h. Also, the C max in series [2] (setting [15]) is 17.8 ng/mL.

As for `COC(=O)[C@H](c1ccccc1Cl)N1CCC(S)/C(=C\C(=O)O)C1` (some centres unmarked) [H4], the “Exposure to H4 relative to exposure to the H3 isomer” value in series [1] (after clopidogrel 300 mg (n = 3)) is “two times greater”. Also, the “AUCt (mean ± SD)” value worked out at 10.46 ± 9.78 ng·h/mL in series [1] (setting [11]); 11.69 ± 9.63 ng·h/mL in series [1] (setting [12]); 9.69 ± 9.81 ng·h/mL in series [1] (setting [13]); 13.10 ± 9.82 ng·h/mL in series [1] (setting [14]); 11.30 ± 9.58 ng·h/mL in series [1] (setting [6]); 25.04 ± 27.41 ng·h/mL in series [1] (setting [8]). For the same compound, the “C max (mean ± SD)” value in series [1] (setting [11]) amounted to 6.61 ± 6.30 ng/mL; in series [1] (setting [12]) it was 8.04 ± 6.55 ng/mL; in series [1] (setting [13]), 5.92 ± 4.53 ng/mL; in series [1] (setting [14]), 9.04 ± 8.07 ng/mL; in series [1] (setting [5]) it was 7.13 ± 6.32 ng/mL; in series [1] (setting [7]) it was 17.92 ± 20.38 ng/mL. The “C max, one patient with high platelet aggregation (637 AU·min)” value in series [1] (clopidogrel 75 mg, single patient) is 23.3 ng/mL. In addition, the “C max, one subject with high platelet aggregation (747 AU·min)” value in series [1] (setting [10]) amounted to 2.5 ng/mL. Further, the “Plasma concentration at 6 h after clopidogrel administration” value in series [1] was “below the limit of quantification”. For the same compound, the “AUC∞ (mean ± SD)” value in series [1] (setting [6]) was 11.97 ± 9.75 ng·h/mL; in series [1] (setting [8]), 25.69 ± 27.54 ng·h/mL. Also, the “t max (mean ± SD)” value is on record as 1.04 ± 0.53 h in series [1] (setting [6]) and 0.83 ± 0.29 h in series [1] (setting [8]). Besides, the “t ½ (mean ± SD)” value was found to be 0.90 ± 0.86 h in series [1] (setting [6]) and 0.84 ± 0.20 h in series [1] (setting [8]). For the same compound, the C max is given as 16.4 ng/mL in series [2] (setting [15]) and 11 ng/mL in series [2] (healthy volunteers, clopidogrel 75 mg, ref 32).

The values above are taken from PMC3899497 (Clinical Pharmacokinetics, 2013).
